From ChEMBL document CHEMBL1143198, “Potent, nonpeptide inhibitors of human mast cell tryptase. Synthesis and biological evaluation of novel spirocyclic piperidine amide derivatives” (Bioorg Med Chem Lett, 2008)
Activity calls are given as the source filed them. The calls are words filed in the database; no cut-off is given here.

Key:
[1] = target: Trypsin (Homo sapiens, UniProt P07477+P07478+P35030); test: Inhibition of human trypsin by chromogenic assay; type: protein assay
[2] = Inhibition of human lung beta tryptase by chromogenic assay
[3] = test system: Plasma; test: Drug level in sheep plasma; type: ADME, cell-free, Ovis aries
[4] = test system: Cavia porcellus; test: Antiinflammatory activity in ovalbumin-sensitized guinea pig asthma model assessed as reduction in total lung resistance at 20 mg/kg, po BID for 3 days relative to control; type: functional; design: scale not given: the % may be the effect or the level left
In short: (§1)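 Ovalbumin-sensitized guinea pigs received the benzoate salt orally at 20 mg/kg twice daily for 3 days, then once on Day 4 at 2 h before ovalbumin challenge.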

[5] = test system: Cavia porcellus; test: Antiinflammatory activity in ovalbumin-sensitized guinea pig asthma model assessed as increase in dynamic lung compliance at 20 mg/kg, po BID for 3 days relative to control; type: functional; in short: as §1
[6] = test system: Cavia porcellus; test: Antiinflammatory activity in ovalbumin-sensitized guinea pig asthma model assessed as reduction in total WBC cell count at 20 mg/kg, po BID for 3 days relative to control; type: functional; design: scale not given: the % may be the effect or the level left; in short: as §1
[7] = organism: Homo sapiens; test: Inhibition of human recombinant beta tryptase at 50 uM by chromogenic assay; conditions: in the assay text read “human lung beta tryptase” for “human recombinant beta tryptase”
In short: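 A405 followed for 15 min at 22 °C after enzyme addition. Percent inhibition at 50 µM compared initial velocities with and without inhibitor.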

[8] = target: Amine oxidase [flavin-containing] A (Homo sapiens, UniProt P21397); test: Inhibition of monoamine oxidase A
[9] = target: Amine oxidase [flavin-containing] B (Homo sapiens, UniProt P27338); test: Inhibition of monoamine oxidase B
[10] = test system: monoamine oxidase B; test: Stability in presence of monoamine oxidase B after 30 mins; type: ADME; conditions: read-out: Stability
In short: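 The compound was tested as an MAO-B substrate, with parent remaining measured at 30 min. Benzylamine was run as a reference substrate.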

[11] = Oral bioavailability in rat; type: ADME, organism-based; conditions: in vivo
[12] = Cmax in orally dosed rat; type: ADME, organism-based; design: route oral; conditions: in vivo, po
[13] = Half life in orally dosed rat; type: ADME, organism-based; conditions: in vivo, po
[14] = test system: Rattus norvegicus; test: Volume of distribution in orally dosed rat; type: ADME, organism-based; conditions: in vivo, po
[15] = Oral bioavailability in dog; type: ADME, organism-based, Canis lupus familiaris; conditions: in vivo
[16] = Cmax in orally dosed dog; type: ADME, organism-based, Canis lupus familiaris; design: route oral; conditions: in vivo, po
[17] = Half life in orally dosed dog; type: ADME, organism-based, Canis lupus familiaris; conditions: in vivo, po
[18] = test system: Canis familiaris; test: Volume of distribution in orally dosed dog; type: ADME, organism-based, Canis lupus familiaris; conditions: in vivo, po
[19] = Metabolic stability in human liver microsomes assessed as half life; type: ADME, Microsome
[20] = Metabolic stability in human liver microsomes after 60 mins; type: ADME, Microsome; conditions: read-out: Stability
[21] = target: Cytochrome P450 1A2 (Homo sapiens, UniProt P05177); test: Inhibition of human CYP1A2; type: ADME
In short: (§2)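 IC50 for cytochrome P450 isozyme inhibition was measured in isolated human liver microsomes.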

[22] = target: Cytochrome P450 2C9 (Homo sapiens, UniProt P11712); test: Inhibition of human CYP2C9; type: ADME; in short: as §2
[23] = target: Cytochrome P450 2D6 (Homo sapiens, UniProt P10635); test: Inhibition of human CYP2D6; type: ADME; in short: as §2
[24] = target: Cytochrome P450 2C19 (Homo sapiens, UniProt P33261); test: Inhibition of human CYP2C19; type: ADME; in short: as §2
[25] = target: Cytochrome P450 3A4 (Homo sapiens, UniProt P08684); test: Inhibition of human CYP3A4; type: ADME; in short: as §2
[26] = target: Coagulation factor X (Homo sapiens) (UniProt P00742); test: Inhibition of factor 10a at 50 uM
[27] = target: Chymase (Homo sapiens) (UniProt P23946); test: Inhibition of chymase at 50 uM
[28] = target: Cathepsin G (Homo sapiens) (UniProt P08311); test: Inhibition of cathepsin G at 50 uM
[29] = target: Prothrombin (Homo sapiens) (UniProt P00734); test: Inhibition of thrombin at 10 uM
[30] = target: Plasminogen (Homo sapiens) (UniProt P00747); test: Inhibition of plasmin at 10 uM
[31] = target: Tissue-type plasminogen activator (Homo sapiens) (UniProt P00750); test: Inhibition of tPA at 10 uM
[32] = target: Coagulation factor VII (Homo sapiens) (UniProt P08709); test: Inhibition of factor 7a at 10 uM
[33] = target: Plasma kallikrein (Homo sapiens) (UniProt P03952); test: Inhibition of kallikrein at 10 uM
[34] = target: Urokinase-type plasminogen activator (Homo sapiens) (UniProt P00749); test: Inhibition of uPA at 10 uM
[35] = Inhibition of streptokinase at 10 uM
[36] = target: Neutrophil elastase (Homo sapiens) (UniProt P08246); test: Inhibition of human leukocyte elastase at 10 uM
[37] = Inhibition of chymotrypsin at 10 uM
[38] = test system: Ovis aries; test: Antiinflammatory activity in Ascaris suum-sensitized sheep asthma model assessed as blockade of late-phase airway response at 30 mg/kg, po BID after 8 hrs; type: functional, organism-based; design: dose 30 mg/kg
In short: (§3)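 Conscious, antigen-sensitized allergic sheep were dosed by oral gavage with the benzoate salt at 30 mg/kg twice on Day 1, and on Day 2 at 2 h before antigen challenge. Airway resistance (SR_L) was monitored for 8 h after challenge: early phase 0–4 h, late phase 4–8 h. Airway hyper-reactivity to carbachol (PC₄₀₀) was measured at 24 h.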

[39] = test system: Ovis aries; test: Antiinflammatory activity in Ascaris suum-sensitized sheep asthma model assessed as blockade of early-phase airway response at 30 mg/kg, po BID after 8 hrs; type: functional, organism-based; design: dose 30 mg/kg; in short: as §3
[40] = test system: Ovis aries; test: Antiinflammatory activity in Ascaris suum-sensitized sheep asthma model assessed as increase in airway hyperactivity at 30 mg/kg, po BID after 24 hrs relative to carbachol; type: functional, organism-based; design: dose 30 mg/kg; in short: as §3
[41] = organism: Homo sapiens; test: Ratio of IC50 for human trypsin to IC50 for human tryptase
In short: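 Human lung β-tryptase: 1 nM, H-D-HHT-Ala-Arg-pNA 500 µM, Tris/Hepes/NaCl/PEG buffer, pH 7.4. Human pancreatic trypsin: 1.8 nM, N-α-Z-D-Arg-Gly-Arg-pNA 60 µM, 200 mM NaCl, 50 mM Hepes, 0.5% octyl glucoside, pH 7.4.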

Sequence of Cytochrome P450 2C19 (P33261 whole entry): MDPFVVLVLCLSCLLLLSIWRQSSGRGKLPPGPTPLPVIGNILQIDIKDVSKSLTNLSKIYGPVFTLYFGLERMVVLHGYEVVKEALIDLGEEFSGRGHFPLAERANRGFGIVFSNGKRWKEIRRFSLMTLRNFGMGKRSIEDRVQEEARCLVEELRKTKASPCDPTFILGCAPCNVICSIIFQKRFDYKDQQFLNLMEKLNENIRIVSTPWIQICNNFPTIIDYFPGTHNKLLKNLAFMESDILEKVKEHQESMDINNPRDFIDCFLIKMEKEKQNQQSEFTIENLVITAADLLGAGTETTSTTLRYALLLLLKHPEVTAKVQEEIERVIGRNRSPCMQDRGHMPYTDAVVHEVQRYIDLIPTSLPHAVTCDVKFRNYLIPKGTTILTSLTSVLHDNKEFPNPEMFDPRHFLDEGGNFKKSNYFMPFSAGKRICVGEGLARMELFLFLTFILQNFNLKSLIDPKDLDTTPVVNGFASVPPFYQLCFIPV
Sequence of Plasma kallikrein (Homo sapiens) (P03952 20-390 limits assumed): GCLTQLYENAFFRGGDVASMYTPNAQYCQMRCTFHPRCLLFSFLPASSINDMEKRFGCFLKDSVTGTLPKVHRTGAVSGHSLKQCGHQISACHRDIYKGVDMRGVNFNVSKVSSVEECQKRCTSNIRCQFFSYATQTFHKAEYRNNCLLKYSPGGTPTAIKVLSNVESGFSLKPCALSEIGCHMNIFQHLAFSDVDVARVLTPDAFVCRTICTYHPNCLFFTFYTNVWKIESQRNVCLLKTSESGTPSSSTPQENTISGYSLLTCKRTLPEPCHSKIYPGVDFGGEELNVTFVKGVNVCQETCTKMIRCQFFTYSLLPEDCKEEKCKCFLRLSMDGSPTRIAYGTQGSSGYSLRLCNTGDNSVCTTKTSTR
Sequence of Plasma kallikrein (Homo sapiens) (P03952 391-638 limits assumed): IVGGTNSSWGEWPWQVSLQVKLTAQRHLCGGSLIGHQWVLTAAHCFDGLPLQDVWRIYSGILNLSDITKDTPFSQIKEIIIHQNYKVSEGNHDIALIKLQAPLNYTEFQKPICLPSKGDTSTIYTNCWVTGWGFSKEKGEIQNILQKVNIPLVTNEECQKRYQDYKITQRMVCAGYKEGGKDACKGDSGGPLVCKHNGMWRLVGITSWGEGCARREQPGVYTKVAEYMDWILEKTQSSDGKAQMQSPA
Sequence of Cytochrome P450 2C9 (P11712 whole entry): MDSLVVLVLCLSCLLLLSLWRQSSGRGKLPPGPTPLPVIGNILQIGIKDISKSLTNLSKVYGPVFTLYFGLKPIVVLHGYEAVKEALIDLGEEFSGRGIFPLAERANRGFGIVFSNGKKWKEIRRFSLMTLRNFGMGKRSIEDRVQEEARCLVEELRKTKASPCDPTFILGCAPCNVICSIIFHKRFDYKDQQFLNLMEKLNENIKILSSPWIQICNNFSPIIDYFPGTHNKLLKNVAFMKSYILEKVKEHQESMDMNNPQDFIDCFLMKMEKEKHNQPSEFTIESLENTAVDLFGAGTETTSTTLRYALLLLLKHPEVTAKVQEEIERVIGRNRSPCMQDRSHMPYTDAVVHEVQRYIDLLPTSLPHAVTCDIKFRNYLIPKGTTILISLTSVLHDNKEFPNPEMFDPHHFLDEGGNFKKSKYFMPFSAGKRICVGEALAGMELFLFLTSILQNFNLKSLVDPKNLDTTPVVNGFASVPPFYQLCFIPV
Sequence of Chymase (Homo sapiens) (P23946 whole entry): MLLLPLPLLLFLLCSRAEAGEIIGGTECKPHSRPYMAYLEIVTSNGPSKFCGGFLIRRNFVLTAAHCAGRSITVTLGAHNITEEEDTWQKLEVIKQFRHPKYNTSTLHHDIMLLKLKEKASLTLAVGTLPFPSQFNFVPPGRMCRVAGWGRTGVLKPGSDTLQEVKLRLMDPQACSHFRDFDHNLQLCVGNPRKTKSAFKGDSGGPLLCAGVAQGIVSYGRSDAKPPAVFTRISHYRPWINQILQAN
Sequence of Cytochrome P450 3A4 (P08684 whole entry): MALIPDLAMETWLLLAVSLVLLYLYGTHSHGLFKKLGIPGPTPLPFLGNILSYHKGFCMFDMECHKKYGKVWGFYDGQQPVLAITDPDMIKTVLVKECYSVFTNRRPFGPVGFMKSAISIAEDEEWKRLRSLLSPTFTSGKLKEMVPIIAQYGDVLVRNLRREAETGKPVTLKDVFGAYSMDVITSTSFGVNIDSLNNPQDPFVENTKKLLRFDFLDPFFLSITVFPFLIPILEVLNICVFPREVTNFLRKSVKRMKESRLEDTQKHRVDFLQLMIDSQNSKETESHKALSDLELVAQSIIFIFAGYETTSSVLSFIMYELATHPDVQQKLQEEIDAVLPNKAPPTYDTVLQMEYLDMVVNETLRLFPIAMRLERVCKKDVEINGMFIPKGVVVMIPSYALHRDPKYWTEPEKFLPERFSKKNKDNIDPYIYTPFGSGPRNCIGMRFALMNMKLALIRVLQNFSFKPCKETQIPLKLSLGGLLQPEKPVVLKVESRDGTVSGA
Sequence of Cytochrome P450 1A2 (P05177 whole entry): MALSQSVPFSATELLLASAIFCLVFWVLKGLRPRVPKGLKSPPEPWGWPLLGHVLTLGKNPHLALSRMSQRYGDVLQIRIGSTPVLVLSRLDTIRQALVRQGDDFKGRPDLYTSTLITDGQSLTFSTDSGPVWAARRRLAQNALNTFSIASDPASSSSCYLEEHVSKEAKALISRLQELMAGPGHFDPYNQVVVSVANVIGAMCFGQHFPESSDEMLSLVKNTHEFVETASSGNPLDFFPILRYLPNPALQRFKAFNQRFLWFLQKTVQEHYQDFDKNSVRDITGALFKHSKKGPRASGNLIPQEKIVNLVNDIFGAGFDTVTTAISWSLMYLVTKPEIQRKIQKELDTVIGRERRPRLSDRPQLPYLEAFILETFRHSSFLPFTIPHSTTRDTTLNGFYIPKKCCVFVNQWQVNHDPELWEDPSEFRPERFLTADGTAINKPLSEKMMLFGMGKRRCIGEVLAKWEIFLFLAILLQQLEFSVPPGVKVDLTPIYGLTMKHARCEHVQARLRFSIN
Sequence of Neutrophil elastase (Homo sapiens) (P08246 whole entry): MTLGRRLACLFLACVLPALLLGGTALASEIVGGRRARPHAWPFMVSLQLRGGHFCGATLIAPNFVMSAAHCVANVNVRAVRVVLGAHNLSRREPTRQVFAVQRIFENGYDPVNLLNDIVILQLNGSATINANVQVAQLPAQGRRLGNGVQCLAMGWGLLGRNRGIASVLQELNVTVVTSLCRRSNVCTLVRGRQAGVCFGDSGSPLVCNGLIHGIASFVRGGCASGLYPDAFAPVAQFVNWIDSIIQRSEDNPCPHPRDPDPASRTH
Sequence of Amine oxidase [flavin-containing] A (P21397 whole entry): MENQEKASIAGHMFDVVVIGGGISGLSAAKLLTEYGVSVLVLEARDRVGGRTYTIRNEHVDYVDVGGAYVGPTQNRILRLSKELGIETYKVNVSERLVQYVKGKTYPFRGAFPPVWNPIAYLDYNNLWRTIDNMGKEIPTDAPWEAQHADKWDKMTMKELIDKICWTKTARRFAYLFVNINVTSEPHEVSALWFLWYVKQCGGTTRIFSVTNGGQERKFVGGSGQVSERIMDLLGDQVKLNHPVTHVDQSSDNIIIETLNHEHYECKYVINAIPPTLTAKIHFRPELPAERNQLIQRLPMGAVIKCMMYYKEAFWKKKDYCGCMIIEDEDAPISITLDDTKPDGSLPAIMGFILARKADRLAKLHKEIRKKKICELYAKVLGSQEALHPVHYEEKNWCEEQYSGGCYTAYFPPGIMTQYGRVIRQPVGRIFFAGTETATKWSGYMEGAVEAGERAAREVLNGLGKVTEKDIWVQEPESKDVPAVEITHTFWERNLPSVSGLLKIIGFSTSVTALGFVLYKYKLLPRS
Sequence of Amine oxidase [flavin-containing] B (P27338 whole entry): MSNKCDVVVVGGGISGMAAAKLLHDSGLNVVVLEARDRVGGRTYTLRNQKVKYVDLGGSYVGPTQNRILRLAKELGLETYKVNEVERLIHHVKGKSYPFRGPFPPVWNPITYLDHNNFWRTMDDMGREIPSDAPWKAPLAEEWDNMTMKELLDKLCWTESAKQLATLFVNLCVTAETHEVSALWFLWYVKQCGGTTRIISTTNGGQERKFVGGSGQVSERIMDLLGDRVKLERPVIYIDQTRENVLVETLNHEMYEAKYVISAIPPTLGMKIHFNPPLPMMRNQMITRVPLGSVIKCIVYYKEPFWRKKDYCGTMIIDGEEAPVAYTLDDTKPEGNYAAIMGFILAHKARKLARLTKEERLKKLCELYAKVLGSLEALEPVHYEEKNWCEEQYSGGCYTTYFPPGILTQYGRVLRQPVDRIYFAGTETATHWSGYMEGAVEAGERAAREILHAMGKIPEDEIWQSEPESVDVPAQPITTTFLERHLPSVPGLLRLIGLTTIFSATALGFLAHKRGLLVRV
Sequence of Coagulation factor VII (Homo sapiens) (P08709 61-212 limits assumed): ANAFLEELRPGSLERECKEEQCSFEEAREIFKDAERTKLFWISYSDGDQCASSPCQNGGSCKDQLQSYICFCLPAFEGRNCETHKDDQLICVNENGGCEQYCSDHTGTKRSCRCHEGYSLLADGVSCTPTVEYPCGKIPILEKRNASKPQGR
Sequence of Coagulation factor VII (Homo sapiens) (P08709 213-466 limits assumed): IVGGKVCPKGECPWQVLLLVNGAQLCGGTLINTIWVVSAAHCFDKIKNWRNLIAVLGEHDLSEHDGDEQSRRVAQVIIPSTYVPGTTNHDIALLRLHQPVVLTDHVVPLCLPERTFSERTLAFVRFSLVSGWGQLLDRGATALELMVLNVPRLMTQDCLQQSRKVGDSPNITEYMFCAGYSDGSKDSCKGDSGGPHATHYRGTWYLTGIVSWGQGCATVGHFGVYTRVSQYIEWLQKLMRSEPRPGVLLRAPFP
Sequence of Cathepsin G (Homo sapiens) (P08311 whole entry): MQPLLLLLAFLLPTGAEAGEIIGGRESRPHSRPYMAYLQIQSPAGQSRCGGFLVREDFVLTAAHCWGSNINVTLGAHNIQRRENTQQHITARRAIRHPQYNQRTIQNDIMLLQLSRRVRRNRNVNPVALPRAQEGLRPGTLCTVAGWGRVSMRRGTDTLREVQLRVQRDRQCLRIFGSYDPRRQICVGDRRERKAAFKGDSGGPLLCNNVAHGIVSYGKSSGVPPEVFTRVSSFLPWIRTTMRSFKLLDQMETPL

| SMILES | IC50 [1] [µM] | IC50 [2] [nM] | Ki [2] [nM] | further results |
| --- | --- | --- | --- | --- |
| CC(C)(C)c1ccc(C#Cc2ccc(C(=O)N3CCC4(CC3)COc3ccc(CN)cc34)o2)cc1 | 13 | 700 |  |  |
| NCc1ccc2c(c1)C1(CCN(C(=O)c3ccc(C#Cc4ccccc4)o3)CC1)CN2 | > 50 | 23 |  |  |
| N/N=C(\N)c1ccc2c(c1)C1(CCN(C(=O)c3ccc(C#Cc4ccccc4)o3)CC1)CO2 | > 50 | 59 |  |  |
| NCc1ccc2c(c1)C1(CCN(C(=O)c3ccc(C#Cc4ccccc4)o3)CC1)CO2.O=C(O)c1ccccc1 |  |  |  | concentration [3]: 400 nM; Activity [4]: 90%; Activity [5]: 65%; Activity [6]: 20% |
| CC(=O)N1CC2(CCN(C(=O)c3ccc(C#Cc4ccccc4)o3)CC2)c2cc(CN)ccc21 | > 50 | 15 |  |  |
| NCc1cccc(C2CCN(C(=O)c3ccc(C#Cc4ccccc4F)o3)CC2)c1 |  |  | 31 |  |
| NC(=O)c1ccc2c(c1)C1(CCN(C(=O)c3ccc(C#Cc4ccccc4)o3)CC1)CO2 | 39 |  |  | inhibition [7]: 29% |
| CS(=O)(=O)N1CC2(CCN(C(=O)c3ccc(C#Cc4ccccc4)o3)CC2)c2cc(CN)ccc21 | > 50 | 1.8 | 7.1 |  |
| NCc1cccc(C2CCN(C(=O)c3ccc(C#Cc4ccccc4)o3)CC2)c1 |  |  | 8.7 |  |
| NCc1ccc2c(c1)C1(CCN(C(=O)c3ccc(CCc4ccccc4)o3)CC1)CO2 | 47 | 82 |  |  |
| NCc1ccc2c(c1)C1(CC2)CCN(C(=O)c2ccc(C#Cc3ccccc3)o2)CC1 | 7.7 | 3.1 |  |  |
| C/N=C(/N)c1ccc2c(c1)C1(CCN(C(=O)c3ccc(C#Cc4ccccc4)o3)CC1)CO2 | > 50 | 780 |  |  |
| CC(=O)N1C[C@H](O)C[C@H]1C(=O)NC(CCCNC(=N)N)C(=O)c1nc2ccccc2s1 (some centres not stated) |  | 13 | 10 |  |
| NCc1ccc2c(c1)C1(CCN(C(=O)c3ccc(C#Cc4ccccc4)o3)CC1)CN2S(=O)(=O)c1ccccc1 | 6.7 | 5.7 | 16 |  |
| NCc1ccc2c(c1)C1(CCN(C(=O)c3ccc(C#Cc4ccccc4)o3)CC1)CO2 [listing 2 of 2 here] |  |  |  | inhibition [26]: < 30%; inhibition [27]: < 30%; inhibition [28]: < 30%; inhibition [29]: < 15%; inhibition [30]: < 15%; inhibition [31]: < 15%; inhibition [32]: < 15%; inhibition [33]: < 15%; inhibition [34]: < 15%; inhibition [35]: < 15%; inhibition [36]: < 15%; inhibition [37]: < 15%; Activity [38]: Active; Activity [39]: inactive; Activity [40]: Active |
| N=C(N)c1ccc2c(c1)C1(CCN(C(=O)c3ccc(C#Cc4ccccc4)o3)CC1)CO2 | 1.4 | 4.5 |  | Ratio IC50 [41]: 300 |

Continued, in another order:

| IC50 [1] [µM] | IC50 [2] [nM] | Ki [2] [nM] | SMILES | further results |
| --- | --- | --- | --- | --- |
| 8.6 | 28 |  | NCc1ccc2c(c1)C1(CCN(C(=O)c3ccc(-c4ccccc4)o3)CC1)CO2 |  |
| 38 | 5.2 | 3.4 | NCc1ccc2c(c1)C1(CCN(C(=O)c3ccc(C#Cc4ccccc4Cl)o3)CC1)CO2 |  |
| 18 |  |  | NCc1ccc2c(c1)C1(CCN(C(=O)c3ccc(C#Cc4ccccc4)o3)CC1)CO2 [listing 1 of 2 here] | Ki [1]: 2500 nM; IC50 [8]: 23 µM; IC50 [9]: 72 µM; remaining at 0.5 h [10]: 95%; bioavailability [11]: 100%; Cmax [12]: 1100 nM; half-life [13]: 420 min; Vd [14]: 17 L/kg; bioavailability [15]: 65%; Cmax [16]: 900 nM; half-life [17]: 1620 min; Vd [18]: 16 L/kg; half-life [19]: > 100 min; remaining at 1 h [20]: 100%; IC50 [21]: > 20 µM; IC50 [22]: > 20 µM; IC50 [23]: > 20 µM; IC50 [24]: > 20 µM; IC50 [25]: > 20 µM |
| 13 | 8.3 |  | Cc1ccc(C#Cc2ccc(C(=O)N3CCC4(CC3)COc3ccc(CN)cc34)o2)cc1 |  |
| 12 | 1.2 | 4 | Cc1ccccc1C#Cc1ccc(C(=O)N2CCC3(CC2)COc2ccc(CN)cc23)o1 |  |
| 9.1 | 90 |  | NCc1ccc2c(c1)C1(CCN(C(=O)c3ccc(Sc4ccccc4)o3)CC1)CO2 |  |
| 5.5 | 13 |  | COc1ccccc1C#Cc1ccc(C(=O)N2CCC3(CC2)COc2ccc(CN)cc23)o1 |  |
| 12 | 4.3 | 3 | NCc1ccc2c(c1)C1(CCN(C(=O)c3ccc(C#Cc4ccccc4F)o3)CC1)CO2 |  |
| 23 | 3200 |  | NCc1ccc2c(c1)C1(CCN(C(=O)c3ccc(C#Cc4ccc(O)cc4)o3)CC1)CO2 |  |
